What was measured:
[1] = biological target: T1, Hepatocyte growth factor receptor (Homo sapiens, UniProt P08581); experiment: Inhibition of recombinant c-Met kinase domain (unknown origin) incubated for 30 mins using gastrin peptide substrate by HTRF assay
[2] = biological target: T1, Hepatocyte growth factor receptor; experiment: Inhibition of HGF-stimulated c-Met autophosphorylation in serum starved human PC3 cells pre-incubated for 1 hr followed by human recombinant HGF stimulation for 10 mins by quantitative electrochemiluminescence immunoassay; assay type: cell-based, PC-3
Summary of the method: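 Serum-starved PC-3 cells (plated in high-glucose DMEM/10% FBS, then 16 h in low-glucose DMEM with 0.1% BSA) were treated with a 10-point inhibitor dilution for 1 h at 37 °C. Cells were then stimulated with 200 ng/mL recombinant human HGF for 10 min and lysed. Phospho-c-Met was captured with biotinylated anti-c-Met and 4G10 by electrochemiluminescence. IC50, n ≥ 2.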

[3] = Clearance in Sprague-Dawley rat at 0.25 mg/kg, iv; assay type: ADME, organism-based; design: dose 0.25 mg/kg, route intravenous; settings: Sprague-Dawley, in vivo
[4] = Volume of distribution at steady state in Sprague-Dawley rat at 0.25 mg/kg, iv; assay type: ADME, organism-based; design: dose 0.25 mg/kg, route intravenous; settings: in vivo, read-out: Vdss
Summary of the method: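 Male Sprague-Dawley rats were given a single IV dose of 0.25 mg/kg. The vehicle was DMSO, or for some compounds 20% (w/v) hydroxypropyl β-cyclodextrin in water adjusted to pH 3.5 with MSA. NC marks cases where the terminal disposition rate constant could not be characterized for lack of slope.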

[5] = Half life in Sprague-Dawley rat at 0.25 mg/kg, iv; assay type: ADME, organism-based; design: dose 0.25 mg/kg, route intravenous; settings: in vivo
[6] = AUC (0 to infinity) in Sprague-Dawley rat at 0.25 mg/kg, iv; assay type: ADME, organism-based, Plasma; design: dose 0.25 mg/kg, route intravenous, time infinity; settings: Sprague-Dawley, plasma
[7] = Oral bioavailability in Sprague-Dawley rat at 2 mg/kg; assay type: ADME, organism-based; settings: in vivo
Summary of the method: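 Male Sprague-Dawley rats given 2.0 mg/kg orally in 2% (w/v) hydroxypropylmethylcellulose, 1% (w/v) Tween 80 in water, pH 2.2 (adjusted with HCl or MSA). Some inhibitors instead used 10% (v/v) dimethylacetamide in the same vehicle.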

Cytochrome P450 2D6 = Cytochrome P450 2D6 (Homo sapiens, UniProt P10635); experiment: Inhibition of CYP2D6 (unknown origin); assay type: ADME
Cytochrome P450 3A4 = Cytochrome P450 3A4 (Homo sapiens, UniProt P08684); experiment: Inhibition of CYP3A4 (unknown origin); assay type: ADME
Sequence of Cytochrome P450 3A4 (P08684 whole entry): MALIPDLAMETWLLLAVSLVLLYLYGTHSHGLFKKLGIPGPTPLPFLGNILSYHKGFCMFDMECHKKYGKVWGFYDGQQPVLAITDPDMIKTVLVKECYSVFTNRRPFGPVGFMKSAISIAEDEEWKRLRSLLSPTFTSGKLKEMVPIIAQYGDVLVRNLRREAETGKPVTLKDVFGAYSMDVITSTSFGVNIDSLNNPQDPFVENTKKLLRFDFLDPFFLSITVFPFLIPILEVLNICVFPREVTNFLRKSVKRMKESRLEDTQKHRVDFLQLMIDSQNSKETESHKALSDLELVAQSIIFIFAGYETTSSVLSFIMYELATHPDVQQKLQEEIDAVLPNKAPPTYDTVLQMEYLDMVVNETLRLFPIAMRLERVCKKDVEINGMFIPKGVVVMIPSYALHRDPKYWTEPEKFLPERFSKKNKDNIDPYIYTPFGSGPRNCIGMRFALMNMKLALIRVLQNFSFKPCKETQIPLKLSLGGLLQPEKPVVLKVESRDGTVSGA

T1 sequence (P08581 whole entry, the tested form may be a part): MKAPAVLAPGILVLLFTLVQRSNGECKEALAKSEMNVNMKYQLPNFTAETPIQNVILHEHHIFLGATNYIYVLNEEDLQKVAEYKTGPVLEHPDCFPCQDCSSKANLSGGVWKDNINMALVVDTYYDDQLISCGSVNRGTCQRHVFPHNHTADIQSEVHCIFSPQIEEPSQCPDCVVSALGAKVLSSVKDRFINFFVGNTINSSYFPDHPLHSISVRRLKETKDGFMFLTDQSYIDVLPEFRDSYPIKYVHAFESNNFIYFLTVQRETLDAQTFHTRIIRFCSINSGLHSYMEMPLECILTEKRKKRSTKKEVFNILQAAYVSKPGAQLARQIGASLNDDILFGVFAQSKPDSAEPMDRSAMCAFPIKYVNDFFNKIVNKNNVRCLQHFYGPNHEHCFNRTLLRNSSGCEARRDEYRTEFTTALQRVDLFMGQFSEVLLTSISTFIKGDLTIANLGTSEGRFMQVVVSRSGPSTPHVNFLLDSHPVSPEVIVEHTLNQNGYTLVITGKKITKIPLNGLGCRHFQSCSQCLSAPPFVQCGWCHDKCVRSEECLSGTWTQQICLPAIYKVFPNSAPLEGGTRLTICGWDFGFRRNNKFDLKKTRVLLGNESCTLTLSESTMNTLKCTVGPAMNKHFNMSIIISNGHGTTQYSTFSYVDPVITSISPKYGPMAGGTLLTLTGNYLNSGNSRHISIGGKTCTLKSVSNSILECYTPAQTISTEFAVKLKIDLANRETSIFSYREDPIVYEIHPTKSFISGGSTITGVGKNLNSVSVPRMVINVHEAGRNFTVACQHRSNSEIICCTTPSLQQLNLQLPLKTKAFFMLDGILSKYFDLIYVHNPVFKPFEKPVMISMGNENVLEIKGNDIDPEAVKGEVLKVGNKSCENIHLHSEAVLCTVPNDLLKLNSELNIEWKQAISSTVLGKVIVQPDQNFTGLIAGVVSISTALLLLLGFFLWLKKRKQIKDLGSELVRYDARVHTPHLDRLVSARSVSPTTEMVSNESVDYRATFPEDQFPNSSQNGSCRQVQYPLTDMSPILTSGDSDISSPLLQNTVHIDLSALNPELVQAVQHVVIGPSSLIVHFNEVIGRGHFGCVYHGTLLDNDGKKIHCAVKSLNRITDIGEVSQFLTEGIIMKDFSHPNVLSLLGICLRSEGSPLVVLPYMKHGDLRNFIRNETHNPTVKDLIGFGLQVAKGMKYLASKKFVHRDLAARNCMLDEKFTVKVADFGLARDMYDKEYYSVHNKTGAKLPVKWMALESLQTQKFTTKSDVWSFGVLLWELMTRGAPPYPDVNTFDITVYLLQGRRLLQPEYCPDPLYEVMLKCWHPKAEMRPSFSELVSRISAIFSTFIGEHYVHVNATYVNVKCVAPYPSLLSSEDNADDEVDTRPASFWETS
Sequence of Cytochrome P450 2D6 (P10635 whole entry): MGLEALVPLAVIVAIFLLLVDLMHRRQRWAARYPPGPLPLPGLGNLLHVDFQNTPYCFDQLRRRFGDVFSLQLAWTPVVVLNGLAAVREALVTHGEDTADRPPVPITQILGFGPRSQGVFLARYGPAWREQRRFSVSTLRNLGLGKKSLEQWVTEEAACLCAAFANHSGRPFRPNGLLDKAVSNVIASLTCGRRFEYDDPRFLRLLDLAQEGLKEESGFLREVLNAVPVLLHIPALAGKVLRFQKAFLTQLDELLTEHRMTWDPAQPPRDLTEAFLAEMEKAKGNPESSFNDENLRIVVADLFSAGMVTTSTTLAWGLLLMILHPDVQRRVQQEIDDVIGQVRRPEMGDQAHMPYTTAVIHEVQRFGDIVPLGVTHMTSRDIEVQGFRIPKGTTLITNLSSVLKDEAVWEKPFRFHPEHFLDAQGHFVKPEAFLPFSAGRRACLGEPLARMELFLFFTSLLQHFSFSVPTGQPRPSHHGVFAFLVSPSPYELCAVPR

## Cc1cc(-c2cc(F)c3nnc([C@](C)(F)c4ccc5ncccc5c4)n3c2)sn1
[1]
  IC50: 5 nM
[2]
  IC50: 6 nM
[3]
  clearance: 30.2 mL/min/kg
[4]
  Vd: 1.07 L/kg
[5]
  half-life: 0.72 h
[6]
  AUC(0-inf): 0.37 µM·h
[7]
  bioavailability: 27%

## COc1ccc2c(OCc3nnc4ccc(-c5ccccc5)cn34)ccnc2c1
[1]
  IC50: 31 nM

## COc1ccc2c(OCc3nnc4c(F)cc(-c5ccccc5)cn34)ccnc2c1
[1]
  IC50: 7 nM

## c1ccc(-c2ccc3nnc(Cc4ccc5ncccc5c4)n3c2)cc1
[1]
  IC50: 210 nM

## Fc1cc(-c2ccccc2)cn2c(Cc3ccc4ncccc4c3)nnc12
[1]
  IC50: 60 nM

## Fc1cc(-c2ccccc2)cn2c(C(F)(F)c3ccc4ncccc4c3)nnc12
[1]
  IC50: 23 nM

## Fc1cc(-c2ccccn2)cn2c(C(F)(F)c3ccc4ncccc4c3)nnc12
[1]
  IC50: 12 nM
[2]
  IC50: 32 nM
Cytochrome P450 2D6
  inhibition (INH): Not Active
Cytochrome P450 3A4
  inhibition (INH): Not Active

## Cc1cc(-c2cc(F)c3nnc(C(F)(F)c4ccc5ncccc5c4)n3c2)on1
[1]
  IC50: 9 nM
[2]
  IC50: 9 nM
[3]
  clearance: 0.667 mL/min/kg
[4]
  Vd: 0.13 L/kg
[5]
  half-life: 2.5 h
[6]
  AUC(0-inf): 18.5 µM·h
[7]
  bioavailability: 62%
Cytochrome P450 2D6
  inhibition (INH): Not Active
Cytochrome P450 3A4
  inhibition (INH): Not Active

## Cc1ncc(-c2cc(F)c3nnc(C(F)(F)c4ccc5ncccc5c4)n3c2)s1
[1]
  IC50: 11 nM
[2]
  IC50: 35 nM
Cytochrome P450 2D6
  inhibition (INH): Not Active
Cytochrome P450 3A4
  inhibition (INH): Not Active

## Fc1cc(-c2cscn2)cn2c(C(F)(F)c3ccc4ncccc4c3)nnc12
[1]
  IC50: 4 nM
[2]
  IC50: 7 nM
[3]
  clearance: 27.8 mL/min/kg
[4]
  Vd: 0.39 L/kg
[5]
  half-life: 0.3 h
[6]
  AUC(0-inf): 0.38 µM·h
[7]
  bioavailability: 110%
Cytochrome P450 2D6
  inhibition (INH): Not Active
Cytochrome P450 3A4
  inhibition (INH): Not Active

## Cn1cc(-c2cc(F)c3nnc(C(F)(F)c4ccc5ncccc5c4)n3c2)cn1
[1]
  IC50: 22 nM
[2]
  IC50: 15 nM
[3]
  clearance: 0.167 mL/min/kg
[4]
  Vd: 0.13 L/kg
[5]
  half-life: 6.6 h
[6]
  AUC(0-inf): 44.4 µM·h
[7]
  bioavailability: 110%
Cytochrome P450 2D6
  inhibition (INH): Not Active
Cytochrome P450 3A4
  inhibition (INH): Not Active

## Fc1cc(-c2cnn(C3CC3)c2)cn2c(C(F)(F)c3ccc4ncccc4c3)nnc12
[1]
  IC50: 24 nM
[2]
  IC50: 25 nM
[3]
  clearance: 0.167 mL/min/kg
[4]
  Vd: 0.09 L/kg
[5]
  half-life: 4.4 h
[6]
  AUC(0-inf): 42.6 µM·h
[7]
  bioavailability: 40%
Cytochrome P450 2D6
  inhibition (INH): Not Active
Cytochrome P450 3A4
  inhibition (INH): Not Active

## Cn1cc(-c2cc(F)c3nnc(Cc4ccc5ncccc5c4)n3c2)cn1
[1]
  IC50: 18 nM

## COc1cnc2ccc(Cc3nnc4c(F)cc(-c5cnn(C)c5)cn34)cc2c1
[1]
  IC50: 11 nM

## Cn1cc(-c2cc(F)c3nnc(Cc4ccc5ncc(O)cc5c4)n3c2)cn1
[1]
  IC50: 51 nM

## Cn1cc(-c2cc(F)c3nnc(Cc4ccc5nccnc5c4)n3c2)cn1
[1]
  IC50: 182 nM

## CC(=O)Nc1nc2ccc(Cc3nnc4c(F)cc(-c5cnn(C)c5)cn34)cc2s1
[1]
  IC50: 67 nM

## Cn1cc(-c2cc(F)c3nnc(Cc4ccc5nc(N)sc5c4)n3c2)cn1
[1]
  IC50: 52 nM

Source: ChEMBL document CHEMBL3414463, “Discovery of potent and selective 8-fluorotriazolopyridine c-Met inhibitors” (J Med Chem, 2015)
